In brackets after ≈: the same amount, converted by molar mass. Activity calls are given as the source filed them. The calls are words filed in the database; no cut-off is given here.
Key:
[1] = test system: Radical scavenging activity; experiment: Antioxidant activity of the compound assessed as DPPH radical scavenging activity at 400 ug/ml after 20 mins; format: functional
In short: (§1)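 Compound dissolved in methylene dichloride at the stated concentration, mixed with 4 mL 0.1 mM methanolic DPPH, held 20 min at ambient temperature; absorbance read at 517 nm. Scavenging % = (A_DPPH − A_test)/A_DPPH × 100. Triplicate; ascorbic acid positive control.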

Pseudomonas aeruginosa [2] = experiment: Antibacterial activity against Pseudomonas aeruginosa ATTC 27853 at MIC after 3 to 4 days by disc diffusion method; format: functional
In short: (§2)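 Agar well diffusion: seeded agar plates dried 1 h at 37 °C, wells punched and filled with test compound at MIC level in DMSO; DMSO solvent control. Plates in triplicate, kept at 37 °C for 3–4 days; zone of inhibition read.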

Aspergillus fumigatus [3] = experiment: Antifungal activity against Aspergillus fumigatus NCIM 902 at MIC after 3 to 4 days; format: functional
Aspergillus flavus [4] = experiment: Antifungal activity against Aspergillus flavus NCIM 524 by serial plate dilution method; format: functional
Mus musculus [5] = experiment: Analgesic activity Wistar albino mouse assessed as tail withdrawal latency time at 100 mg/kg, po administered by intragastric tube after 120 mins (reference value: 1.363 +/- 0.1297 sec); format: functional
[6] = test system: Trichophyton mentagrophytes; experiment: Antifungal activity against recultured Trichophyton mentagrophytes by serial plate dilution method; format: functional
Aspergillus flavus [7] = experiment: Antifungal activity against Aspergillus flavus NCIM 524 at MIC after 3 to 4 days; format: functional
Mus musculus [8] = experiment: Analgesic activity Wistar albino mouse assessed as tail withdrawal latency time at 100 mg/kg, po administered by intragastric tube after 60 mins (reference value: 1.363 +/- 0.1297 sec); format: functional
Staphylococcus aureus [9] = experiment: Antibacterial activity against Staphylococcus aureus ATTC 25923 after 16 to 18 hrs by serial dilution method; format: functional
In short: (§3)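 Serial drug dilutions in Mueller-Hinton broth adjusted to pH 5.0 with phosphate buffer, inoculated with standardized bacterial suspension, incubated 16–18 h at 37 °C; MIC taken as lowest concentration without conspicuous growth.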

Klebsiella pneumoniae [10] = experiment: Antibacterial activity against recultured Klebsiella pneumoniae after 16 to 18 hrs by serial dilution method; format: functional; in short: as §3
Klebsiella pneumoniae [11] = experiment: Antibacterial activity against recultured Klebsiella pneumoniae at MIC after 3 to 4 days by disc diffusion method; format: functional; in short: as §2
Escherichia coli [12] = experiment: Antibacterial activity against Escherichia coli ATTC 25922 at MIC after 3 to 4 days by disc diffusion method; format: functional; in short: as §2
Aspergillus fumigatus [13] = experiment: Antifungal activity against Aspergillus fumigatus NCIM 902 by serial plate dilution method; format: functional
Escherichia coli [14] = experiment: Antibacterial activity against Escherichia coli ATTC 25922 after 16 to 18 hrs by serial dilution method; format: functional; in short: as §3
Staphylococcus aureus [15] = experiment: Antibacterial activity against Staphylococcus aureus ATTC 25923 at MIC after 3 to 4 days by disc diffusion method; format: functional; in short: as §2
[16] = test system: Radical scavenging activity; experiment: Antioxidant activity of the compound assessed as DPPH radical scavenging activity at 800 ug/ml after 20 mins; format: functional; in short: as §1
Talaromyces marneffei [17] = experiment: Antifungal activity against recultured Penicillium marneffei at MIC after 3 to 4 days; format: functional
Mus musculus [18] = experiment: Analgesic activity Wistar albino mouse assessed as tail withdrawal latency time at 100 mg/kg, po administered by intragastric tube after 180 mins (reference value: 1.363 +/- 0.1297 sec); format: functional
[19] = test system: Radical scavenging activity; experiment: Antioxidant activity of the compound assessed as DPPH radical scavenging activity at 200 ug/ml after 20 mins; format: functional; in short: as §1
Pseudomonas aeruginosa [20] = experiment: Antibacterial activity against Pseudomonas aeruginosa ATTC 27853 after 16 to 18 hrs by serial dilution method; format: functional; in short: as §3
Rattus norvegicus = experiment: Antiinflammatory activity rat assessed as reduction of carrageenan-induced paw oedema at 100 mg/kg, po administered 30 mins before carrageenan challenge measured after 60 to 180 mins; format: functional, organism-based; parameters: dose 100 mg/kg
In short: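 Rats randomly assigned, 100 mg/kg orally as suspension in 1% carboxymethyl cellulose, 30 min before carrageenan injected into right hind paw. Paw thickness measured with vernier callipers at 60, 120 and 180 min. Diclofenac reference; mean ± SEM, n = 6, vs vehicle control.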

Talaromyces marneffei [21] = experiment: Antifungal activity against recultured Penicillium marneffei by serial plate dilution method; format: functional
[22] = test system: Trichophyton mentagrophytes; experiment: Antifungal activity against recultured Trichophyton mentagrophytes at MIC after 3 to 4 days; format: functional

Row | MIC (Aspergillus flavus [4]) [µM] | MIC [6] [µM] | MIC (Staphylococcus aureus [9]) [µM] | MIC (Klebsiella pneumoniae [10]) [µM] | MIC (Aspergillus fumigatus [13]) [µM] | MIC (Escherichia coli [14]) [µM] | MIC (Pseudomonas aeruginosa [20]) [µM] | Compound | inhibition [1] [%] | diameter of the inhibition zone (DIZ) (Pseudomonas aeruginosa [2]) [mm] | diameter of the inhibition zone (DIZ) (Aspergillus fumigatus [3]) [mm] | Time (Mus musculus [5]) [s] | diameter of the inhibition zone (DIZ) (Aspergillus flavus [7]) [mm] | Time (Mus musculus [8]) [s] | diameter of the inhibition zone (DIZ) (Klebsiella pneumoniae [11]) [mm] | diameter of the inhibition zone (DIZ) (Escherichia coli [12]) [mm] | diameter of the inhibition zone (DIZ) (Staphylococcus aureus [15]) [mm] | inhibition [16] [%] | diameter of the inhibition zone (DIZ) (Talaromyces marneffei [17]) [mm] | Time (Mus musculus [18]) [s] | inhibition [19] [%] | also measured
1 | 14.5 (≈ 6.25 µg/mL) | 14.5 (≈ 6.25 µg/mL) | 28.9 (≈ 12.5 µg/mL) | 28.9 (≈ 12.5 µg/mL) | 14.5 (≈ 6.25 µg/mL) | 28.9 (≈ 12.5 µg/mL) | 28.9 (≈ 12.5 µg/mL) | COc1ccc(Br)c(-c2nnc3sc(-c4ccc([N+](=O)[O-])cc4)nn23)c1 | 68.1 | 11 | 16 | 3.263 | 16 | 3.375 | 11 | 11 | 11 | 71.9 | 16 | 2.663 | 62.9 | Activity (Rattus norvegicus): Active; MIC (Talaromyces marneffei [21]): 14.5 µM (≈ 6.25 µg/mL); diameter of the inhibition zone (DIZ) [22]: 16 mm
2 | 31.1 (≈ 12.5 µg/mL) | 15.5 (≈ 6.25 µg/mL) | 31.1 (≈ 12.5 µg/mL) | 31.1 (≈ 12.5 µg/mL) | 31.1 (≈ 12.5 µg/mL) | 31.1 (≈ 12.5 µg/mL) | 15.5 (≈ 6.25 µg/mL) | COc1ccc(Br)c(-c2nnc3sc(-c4ccc(N)cc4)nn23)c1 | 68 | 16 | 11 | 3.563 | 11 | 3.675 | 11 | 11 | 11 | 75.9 | 11 | 2.425 | 60.3 | Activity (Rattus norvegicus): Active; MIC (Talaromyces marneffei [21]): 31.1 µM (≈ 12.5 µg/mL); diameter of the inhibition zone (DIZ) [22]: 16 mm
3 | 13.1 (≈ 6.25 µg/mL) | 13.1 (≈ 6.25 µg/mL) | 13.1 (≈ 6.25 µg/mL) | 13.1 (≈ 6.25 µg/mL) | 13.1 (≈ 6.25 µg/mL) | 13.1 (≈ 6.25 µg/mL) | 26.2 (≈ 12.5 µg/mL) | COc1ccc(Br)c(-c2nnc3sc(-c4cc([N+](=O)[O-])cc([N+](=O)[O-])c4)nn23)c1 | 68.4 | 11 | 16 | 3.563 | 16 | 3.675 | 16 | 16 | 16 | 78 | 11 | 2.425 | 58.5 | Activity (Rattus norvegicus): Active; MIC (Talaromyces marneffei [21]): 26.2 µM (≈ 12.5 µg/mL); diameter of the inhibition zone (DIZ) [22]: 16 mm

More lines, now with the values behind:

Row | Compound | MIC (Aspergillus flavus [4]) [µM] | MIC [6] [µM] | MIC (Staphylococcus aureus [9]) [µM] | MIC (Klebsiella pneumoniae [10]) [µM] | MIC (Aspergillus fumigatus [13]) [µM] | MIC (Escherichia coli [14]) [µM] | MIC (Pseudomonas aeruginosa [20]) [µM] | inhibition [1] [%] | diameter of the inhibition zone (DIZ) (Pseudomonas aeruginosa [2]) [mm] | diameter of the inhibition zone (DIZ) (Aspergillus fumigatus [3]) [mm] | Time (Mus musculus [5]) [s] | diameter of the inhibition zone (DIZ) (Aspergillus flavus [7]) [mm] | Time (Mus musculus [8]) [s] | diameter of the inhibition zone (DIZ) (Klebsiella pneumoniae [11]) [mm] | diameter of the inhibition zone (DIZ) (Escherichia coli [12]) [mm] | diameter of the inhibition zone (DIZ) (Staphylococcus aureus [15]) [mm] | inhibition [16] [%] | diameter of the inhibition zone (DIZ) (Talaromyces marneffei [17]) [mm] | Time (Mus musculus [18]) [s] | inhibition [19] [%] | also measured
4 | COc1ccc(C2Nn3c(nnc3-c3cc(OC)ccc3Br)S2)cc1 (configuration not stated) | 29.8 (≈ 12.5 µg/mL) | 29.8 (≈ 12.5 µg/mL) | 29.8 (≈ 12.5 µg/mL) | 29.8 (≈ 12.5 µg/mL) | 14.9 (≈ 6.25 µg/mL) | 29.8 (≈ 12.5 µg/mL) | 29.8 (≈ 12.5 µg/mL) | 65.9 | 11 | 16 | 3.334 | 11 | 3.468 | 11 | 11 | 11 | 77.9 | 16 | 2.841 | 40.6 | Activity (Rattus norvegicus): Active; MIC (Talaromyces marneffei [21]): 14.9 µM (≈ 6.25 µg/mL); diameter of the inhibition zone (DIZ) [22]: 11 mm
5 | COc1ccc(Br)c(-c2nnc3n2NC(c2cccc(Cl)c2)S3)c1 (configuration not stated) | 29.5 (≈ 12.5 µg/mL) | 29.5 (≈ 12.5 µg/mL) | 29.5 (≈ 12.5 µg/mL) | 29.5 (≈ 12.5 µg/mL) | 29.5 (≈ 12.5 µg/mL) | 29.5 (≈ 12.5 µg/mL) | 29.5 (≈ 12.5 µg/mL) | 44.7 | 11 | 11 | 3.623 | 11 | 3.546 | 11 | 11 | 11 | 62.5 | 11 | 2.235 | 35.9 | Activity (Rattus norvegicus): Active; MIC (Talaromyces marneffei [21]): 29.5 µM (≈ 12.5 µg/mL); diameter of the inhibition zone (DIZ) [22]: 11 mm
6 | COc1ccc(Br)c(-c2nnc3n2NC(c2ccccc2Cl)S3)c1 (configuration not stated) | 14.8 (≈ 6.25 µg/mL) | 29.5 (≈ 12.5 µg/mL) | 14.8 (≈ 6.25 µg/mL) | 29.5 (≈ 12.5 µg/mL) | 14.8 (≈ 6.25 µg/mL) | 29.5 (≈ 12.5 µg/mL) | 29.5 (≈ 12.5 µg/mL) | 51.8 | 11 | 16 | 3.25 | 16 | 3.6 | 11 | 11 | 16 | 62.7 | 11 | 2.938 | 48 | Activity (Rattus norvegicus): Active; MIC (Talaromyces marneffei [21]): 29.5 µM (≈ 12.5 µg/mL); diameter of the inhibition zone (DIZ) [22]: 11 mm
7 | COc1ccc(Br)c(-c2nnc3n2NC(c2ccc([N+](=O)[O-])cc2)S3)c1 (configuration not stated) | 14.4 (≈ 6.25 µg/mL) | 28.8 (≈ 12.5 µg/mL) | 28.8 (≈ 12.5 µg/mL) | 14.4 (≈ 6.25 µg/mL) | 14.4 (≈ 6.25 µg/mL) | 28.8 (≈ 12.5 µg/mL) | 14.4 (≈ 6.25 µg/mL) | 72.4 | 16 | 16 | 3.563 | 16 | 3.675 | 16 | 11 | 11 | 82.7 | 16 | 2.425 | 53.2 | Activity (Rattus norvegicus): Active; MIC (Talaromyces marneffei [21]): 14.4 µM (≈ 6.25 µg/mL); diameter of the inhibition zone (DIZ) [22]: 11 mm
8 | COc1ccc(Br)c(-c2nnc3sc(-c4cc(Cl)cc(Cl)c4)nn23)c1 | 27.4 (≈ 12.5 µg/mL) | 13.7 (≈ 6.25 µg/mL) | 27.4 (≈ 12.5 µg/mL) | 13.7 (≈ 6.25 µg/mL) | 13.7 (≈ 6.25 µg/mL) | 13.7 (≈ 6.25 µg/mL) | 13.7 (≈ 6.25 µg/mL) | 54.3 | 16 | 16 | 3.075 | 11 | 3.421 | 16 | 16 | 11 | 66.8 | 16 | 2.388 | 49.8 | Activity (Rattus norvegicus): Active; MIC (Talaromyces marneffei [21]): 13.7 µM (≈ 6.25 µg/mL); diameter of the inhibition zone (DIZ) [22]: 16 mm
9 | O=C1O[C@H]([C@@H](O)CO)C(O)=C1O |  |  |  |  |  |  |  | 95 |  |  |  |  |  |  |  |  | 96 |  |  | 87.6 | 
10 | COc1ccc(Br)c(-c2nnc3sc(-c4ccc(C)cc4O)nn23)c1 | 15 (≈ 6.25 µg/mL) | 15 (≈ 6.25 µg/mL) | 29.9 (≈ 12.5 µg/mL) | 15 (≈ 6.25 µg/mL) | 15 (≈ 6.25 µg/mL) | 15 (≈ 6.25 µg/mL) | 15 (≈ 6.25 µg/mL) |  | 16 | 16 | 3.321 | 16 | 2.388 | 16 | 16 | 11 |  | 11 | 3.121 |  | Activity (Rattus norvegicus): Active; MIC (Talaromyces marneffei [21]): 29.9 µM (≈ 12.5 µg/mL); diameter of the inhibition zone (DIZ) [22]: 16 mm

From ChEMBL document CHEMBL1955832, “Facile synthesis, characterization and pharmacological activities of 3,6-disubstituted 1,2,4-triazolo[3,4-b][1,3,4]thiadiazoles and 5,6-dihydro-3,6-disubstituted-1,2,4-triazolo[3,4-b][1,3,4]thiadiazoles” (2012)
